Compound activity (PubChem BioAssay)
TRPML3 agonist = human mucolipin-3 channel agonism; Q8TDD5; activation, % at 3 µM; AID 1448; 220,000 tested, 0.29% active; HEK293 TRPML3-YFP, Fluo-8 calcium fluorescence; 100% = the carbachol control signal;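 active means activation above its plate's cutoff, the mean activation of the plate's test wells plus 3 SD, cut at about 12% in these data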
Target sequence (Q8TDD5 whole entry, looked up): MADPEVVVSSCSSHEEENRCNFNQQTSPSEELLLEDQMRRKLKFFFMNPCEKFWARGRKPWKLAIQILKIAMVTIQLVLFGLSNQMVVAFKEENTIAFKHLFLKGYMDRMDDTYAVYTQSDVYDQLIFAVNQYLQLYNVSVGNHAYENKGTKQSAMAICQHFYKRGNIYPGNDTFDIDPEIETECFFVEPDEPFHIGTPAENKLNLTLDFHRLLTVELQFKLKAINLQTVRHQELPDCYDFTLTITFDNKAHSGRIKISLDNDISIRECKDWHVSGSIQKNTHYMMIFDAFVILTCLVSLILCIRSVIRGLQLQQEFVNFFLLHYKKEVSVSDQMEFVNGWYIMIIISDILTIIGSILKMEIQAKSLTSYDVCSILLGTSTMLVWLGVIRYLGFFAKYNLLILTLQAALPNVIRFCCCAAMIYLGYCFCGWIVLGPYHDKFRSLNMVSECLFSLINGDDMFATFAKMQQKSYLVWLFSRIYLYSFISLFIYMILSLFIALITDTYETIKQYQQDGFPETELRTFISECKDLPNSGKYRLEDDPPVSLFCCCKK
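Test system – HEK293 line with stable expression of human TRPML3-YFP channel · Control set – carbachol 87 µM final as high control (100%), DMSO as low control (0%) · Signal – Fluo-8 calcium dye fluorescence, ex 470-495, em 515-575 nm · Incubation – 1-h 37 °C dye load, 5-s basal, 120-s post-compound reads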
TRPN1 ag = zebrafish TRPN1 (NompC) channel agonism | AID 1424 | 220,000 tested, 0.18% active | activation, % at 3 µM | HEK293 zebrafish TRPN1-YFP, Fluo-8 calcium fluorescence; 100% = response to 87 µM carbachol;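 active means activation above its plate's cutoff, the mean activation of test wells on that plate plus 3 SD, cut at about 19% in these data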
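Material: zebrafish TRPN1-YFP in HEK293 cells; Doses: single test compound dose, 3 µM nominal, 0.3% DMSO; Timing: dye loading 1 h at 37 °C, then 30 min room temperature; Technique: intracellular calcium fluorescence with Fluo-8; Benchmarks: high carbachol 87 µM, low DMSO alone.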
CHO-K1 Ca antag = M1 antagonist counterscreen hit in parental CHO-K1 cells | ATP-induced calcium, Fluo-8 fluorescence | inhibition, % at 3 µM | 360,000 tested, 0.6% active | AID 602250;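 active means inhibition above a per-plate cutoff, the plate's mean sample inhibition plus 3 SD, cut at about 24% in these data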
CHO-K1 Ca PAM = counter-screen for M1 PAMs: effect in parental CHO-K1 cells; ATP EC20, Fluo-8 calcium fluorescence; 0% at ATP EC20, 100% at ATP max; activation, % at 3 µM; 360,000 tested, 0.02% active;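 active means activation above the run cutoff, the mean activation of all test compounds plus 3 SD, cut at about 40% in these data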;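 further: peak over basal fluorescence ratio in a 140 s read after ATP addition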
M1 ag parental = M1 agonist counterscreen hit in parental CHO-K1 cells; Fluo-8 calcium fluorescence; scaled to maximal ATP response, vehicle zero; AID 602248; 360,000 tested, 0.48% active; activation, % at 3 µM; in the data active means activation above about 15%;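 further: untransfected CHO-K1 host cells lacking M1 receptor as counterscreen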
Numbers stand for hits; n = inactive; x = not tested or not shown. An excerpt weighted towards active compounds, which were near 1.2% of everything screened.

SMILES	TRPML3 agonist	TRPN1 ag	CHO-K1 Ca antag	CHO-K1 Ca PAM	M1 ag parental
O=C(COc1ccc(Br)cc1)Nc1ccccc1C(=O)N1CCOCC1	x	x	n	n	n
CNC(=S)NNC(=O)c1cn(C)nc1C	n	n	24	n	n
COC(=O)c1c(NC(=O)CN2C(=O)NC3(CCCCC3C)C2=O)sc2c1CCC2 (centres undefined)	x	x	n	n	n
CC(C)/C=C1\CC/C(=C\c2ccc(N(C)C)cc2)C1=O	n	22	29	n	29
Cc1c(Br)cccc1NC(=O)C1(C)CCN1Cc1ccccc1OC(F)F (centres undefined)	x	x	n	n	n
COC(=O)C1=C(C)NC(C)=C(C(=O)OC)C1c1ccco1	n	n	n	n	19
Cc1c(N=CN2CCOCC2)c(=O)n(C)c(=O)n1C	n	n	n	n	17
CCOC(=O)c1cc(-c2ccc(F)cc2)n(CC(=O)N2CCCC2)c1C	n	n	n	n	15.4
O=C(CSc1nc(-c2ccco2)cc(C(F)(F)F)n1)NC1CCCC1	n	n	24.2	n	n
COc1ccc(/C=C2\CCCc3c2nc2ccccc2c3C(=O)O)cc1OC	19.3	40.2	x	x	x
Cc1ccccc1-c1cc2c(nn1)-c1ccccc1C2=O	n	n	25	n	n
O=C(CN1C(=O)COc2ccccc21)c1ccc(Cl)cc1	n	n	30	n	n
COc1cccc(CNC(=O)[C@H](C)NC(=O)N2CC(=O)Nc3ccccc32)c1	x	x	n	n	n
Cc1ccc(N2CCN(CCCN3C(=O)C4CCCN4C3=O)CC2)cc1 (centres undefined)	n	n	n	n	n
CC(C)(C)NC(=O)CN(Cc1cccs1)C(=O)CCN1CCc2ccccc21	n	n	n	n	n
Cc1cccc(-n2nnnc2SCn2nnc3ccccc3c2=O)c1	n	n	27	n	n
CCOC(=O)c1c(C)[nH]c(C(=O)CN2C(=O)NC(C)(c3ccc(C)cc3)C2=O)c1C (centres undefined)	x	x	n	n	18.9
COc1cc(NC(=S)NC2CC(C)(C)NC(C)(C)C2)cc(OC)c1	n	n	n	n	n
COc1ccc(-c2ccc(C(=O)N3CCN(C)CC3)c3occc23)c(C)c1	x	x	32.4	n	n
Cc1ccc2nc(/C(C#N)=C\c3cc(O)ccc3[N+](=O)[O-])[nH]c2c1	n	n	n	n	n
COc1ccccc1NS(=O)(=O)c1cccc(NC(=O)Nc2ccc(Cl)cc2)c1	n	n	38	n	n
Cn1c(=O)c(C(=O)c2ccccc2)nc2ccccc21	n	n	n	n	n
Cc1ccc(NC(=O)CSc2nc3c(cc2C#N)C(=O)CCC3)cc1S(=O)(=O)N(C)C	n	n	n	n	n
CC(C1CC1)N(Cc1ccccc1)C(=O)NC(=O)c1ccccc1 (centres undefined)	n	n	n	n	n
O=C(CCCn1c(SCC(=O)NC2CCCCC2)nc2ccccc2c1=O)NCC1CCCO1 (centres undefined)	n	n	n	n	n
SMILES	TRPML3 agonist	TRPN1 ag	CHO-K1 Ca antag	CHO-K1 Ca PAM	M1 ag parental
COc1ccc(Cl)cc1-c1cc(C(=O)N[C@H](C)c2ccccc2)[nH]n1	x	x	n	n	n
Cc1ccc(OCC(=O)N/N=C2/SCC(=O)N2Cc2ccccc2)cc1	n	n	25.0	n	n
CCN1C(=O)/C(=C\C=C\c2ccccc2[N+](=O)[O-])SC1=S	n	n	n	n	n
COc1ccc(NC(=O)C2(C)CCN2Cc2ccccc2Cl)cc1OC (centres undefined)	x	x	n	n	n
CSC1=NSC2=NC(=O)/C(=C/c3coc4ccc(O)cc4c3=O)C(=N)N12	n	n	35	n	27
NC(=O)COC(=O)c1ccc(Cl)c(S(=O)(=O)N2CCCCCC2)c1	n	n	n	n	n
CC1(c2ccc(Cl)cc2)NC(=O)N(CC(=O)N2CCc3ccccc32)C1=O (centres undefined)	x	x	n	n	18.9
Cc1ccc(C(NC(=O)C2CCN(CCOc3ccccc3)CC2)c2ccccn2)cc1 (centres undefined)	x	x	n	n	n
CC(=O)c1c(C)[nH]c(C(=O)OCC(=O)Nc2ccc(Cl)cc2[N+](=O)[O-])c1C	n	n	37	n	n
Cc1ccc(CC(=O)Nc2ncc([N+](=O)[O-])s2)cc1	n	n	n	n	n
CCN1C(=O)/C(=C/C=C2\N(CC)c3cc(S(=O)(=O)N(C)C)ccc3N2c2ccccc2)SC1=S	n	22	n	n	n
